Results as given in ChEMBL document CHEMBL1142378, “Characterization and crystal structure of Escherichia coli KDPGal aldolase” (Bioorg Med Chem, 2008).

T1: 2-dehydro-3-deoxy-6-phosphogalactonate aldolase (Escherichia coli (strain K12)), Q6BF16 [V154A]
T1 sequence (whole entry): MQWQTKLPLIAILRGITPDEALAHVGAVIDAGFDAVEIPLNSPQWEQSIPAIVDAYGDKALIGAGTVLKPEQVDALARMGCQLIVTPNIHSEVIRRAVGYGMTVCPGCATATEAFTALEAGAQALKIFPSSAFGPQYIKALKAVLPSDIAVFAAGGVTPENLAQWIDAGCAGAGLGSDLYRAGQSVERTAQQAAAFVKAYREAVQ

T2: KHG/KDPG aldolase (Escherichia coli (strain K12)), P0A955 [T161A]
T2 sequence (whole entry): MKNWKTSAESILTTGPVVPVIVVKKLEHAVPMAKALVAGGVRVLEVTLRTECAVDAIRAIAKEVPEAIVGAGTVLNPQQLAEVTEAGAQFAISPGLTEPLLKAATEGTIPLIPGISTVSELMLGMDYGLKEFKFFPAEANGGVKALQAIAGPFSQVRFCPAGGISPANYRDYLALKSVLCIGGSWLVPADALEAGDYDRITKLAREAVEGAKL

T3: 2-dehydro-3-deoxy-6-phosphogalactonate aldolase (Escherichia coli (strain K12)), Q6BF16 [V154T]
T3 sequence (whole entry): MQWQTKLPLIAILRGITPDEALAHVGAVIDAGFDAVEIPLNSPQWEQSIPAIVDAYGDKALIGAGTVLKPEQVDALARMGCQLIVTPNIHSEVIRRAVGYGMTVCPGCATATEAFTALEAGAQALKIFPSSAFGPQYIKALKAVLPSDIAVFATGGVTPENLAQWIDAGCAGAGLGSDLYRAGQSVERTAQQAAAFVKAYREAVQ

T4: KHG/KDPG aldolase (Escherichia coli (strain K12)), P0A955 [T161V]
T4 sequence (whole entry): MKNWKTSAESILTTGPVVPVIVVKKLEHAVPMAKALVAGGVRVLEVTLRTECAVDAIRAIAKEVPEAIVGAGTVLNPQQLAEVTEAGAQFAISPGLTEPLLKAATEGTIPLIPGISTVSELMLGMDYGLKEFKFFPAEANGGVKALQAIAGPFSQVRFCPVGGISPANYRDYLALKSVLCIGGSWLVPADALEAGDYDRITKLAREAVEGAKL


Tests used:
Escherichia coli [1] = test: Ratio of kcat to Km for Escherichia coli KDPGal aldolase
In short: (§1)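 The enzyme started a coupled L-lactate dehydrogenase assay in 20 mM HEPES pH 7.0 with 0.42 mM NADH, KDPGal at 0.2×–5× KM and 105 U LDH. The A340 decrease was followed for 5 min. Initial slopes were fitted to Michaelis–Menten.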

Escherichia coli [2] = test: Activity of Escherichia coli KDPGal aldolase; in short: as §1
Escherichia coli [3] = test: Activity of Escherichia coli KDPG aldolase
In short: (§2)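 Wild-type KDPG aldolase activity toward KDPG (0.2×–5× KM) was read through a coupled L-lactate dehydrogenase system: 20 mM HEPES pH 7.0, 0.42 mM NADH, 105 U LDH. Aldolase was added to start the reaction, NADH loss was followed at 340 nm for 5 min, and Michaelis–Menten fits gave the parameters.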

[4] = tested on: T1, 2-dehydro-3-deoxy-6-phosphogalactonate aldolase (Escherichia coli (strain K12)), Q6BF16 [V154A]; test: Ratio of kcat to Km for Escherichia coli KDPGal aldolase V154A mutant
In short: (§3)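 V154A or V154T KDPGal aldolase was made by Quikchange and expressed in DF71 (eda–) cells, with 1 mM IPTG induction at 25 °C for 16 h. It was nickel-affinity purified. Retro-aldol cleavage of KDPGal (0.2×–5× KM) was coupled to L-lactate dehydrogenase (105 U) in 20 mM HEPES pH 7.0 with 0.42 mM NADH. Aldolase was added last, and A340 loss was read over 5 min. Kinetic constants came from Michaelis–Menten fits of initial rates.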

Escherichia coli [5] = test: Ratio of kcat to Km of Escherichia coli KDPG aldolase; in short: as §2
[6] = tested on: T2, KHG/KDPG aldolase (Escherichia coli (strain K12)), P0A955 [T161A]; test: Ratio of kcat to Km of Escherichia coli KDPG aldolase T161A mutant
In short: (§4)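 KDPG aldolase T161A or T161V mutants were expressed from the pET plasmid in DF71 (eda–) cells, induced with 1 mM IPTG at 25 °C for 16 h, and purified on nickel resin. Assays used 20 mM HEPES pH 7.0, 0.42 mM NADH, KDPG at 0.2×–5× KM and 105 U rabbit-muscle L-lactate dehydrogenase, started with enzyme. A340 was monitored for 5 min, and initial velocities were fitted to Michaelis–Menten.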

[7] = tested on: T3, 2-dehydro-3-deoxy-6-phosphogalactonate aldolase (Escherichia coli (strain K12)), Q6BF16 [V154T]; test: Ratio of kcat to Km for Escherichia coli KDPGal aldolase V154T mutant; in short: as §3
[8] = tested on: T4, KHG/KDPG aldolase (Escherichia coli (strain K12)), P0A955 [T161V]; test: Ratio of kcat to Km of Escherichia coli KDPG aldolase T161V mutant; in short: as §4
[9] = substrate: O=C(O)C(=O)C[C@H](O)[C@@H](O)COP(=O)(O)O; test: (§5) Activity of Escherichia coli KDPGal aldolase V154T mutant; in short: as §3
[10] = substrate: O=C(O)C(=O)C[C@H](O)[C@H](O)COP(=O)(O)O; test: as §5; in short: as §3
[11] = substrate: O=C(O)C(=O)C[C@H](O)[C@@H](O)COP(=O)(O)O; test: (§6) Activity of Escherichia coli KDPGal aldolase V154A mutant; in short: as §3
[12] = substrate: O=C(O)C(=O)C[C@H](O)[C@H](O)COP(=O)(O)O; test: as §6; in short: as §3

Ratio (Escherichia coli [1])	Km (Escherichia coli [2])	kcat (Escherichia coli [2])	Km (Escherichia coli [3])	kcat (Escherichia coli [3])	Ratio [4]	Ratio (Escherichia coli [5])	Ratio [6]	Ratio [7]	Ratio [8]	Molecule	Km [9]	kcat [9]	Km [10]	kcat [10]	Km [11]	kcat [11]	Km [12]	kcat [12]
1.1 mM⁻¹ s⁻¹	1300 µM	1.4 s⁻¹	100 µM	80 s⁻¹	0.02 mM⁻¹ s⁻¹	800 mM⁻¹ s⁻¹	58 mM⁻¹ s⁻¹	0.1 mM⁻¹ s⁻¹	0.07 mM⁻¹ s⁻¹	O=C(O)C(=O)C[C@H](O)[C@H](O)COP(=O)(O)O	–	–	–	–	–	–	–	–
19 mM⁻¹ s⁻¹	200 µM	3.8 s⁻¹	600 µM	1.7 s⁻¹	1.3 mM⁻¹ s⁻¹	2.8 mM⁻¹ s⁻¹	5 mM⁻¹ s⁻¹	0.7 mM⁻¹ s⁻¹	0.1 mM⁻¹ s⁻¹	O=C(O)C(=O)C[C@H](O)[C@@H](O)COP(=O)(O)O	–	–	–	–	–	–	–	–

More lines, now with the values behind:

Molecule	Ratio (Escherichia coli [1])	Km (Escherichia coli [2])	kcat (Escherichia coli [2])	Km (Escherichia coli [3])	kcat (Escherichia coli [3])	Ratio [4]	Ratio (Escherichia coli [5])	Ratio [6]	Ratio [7]	Ratio [8]	Km [9]	kcat [9]	Km [10]	kcat [10]	Km [11]	kcat [11]	Km [12]	kcat [12]
2-dehydro-3-deoxy-6-phosphogalactonate aldolase (Escherichia coli (strain K12)), Q6BF16 V154T (protein) MQWQTKLPLIAILRGITPDEALAHVGAVIDAGFDAVEIPLNSPQWEQSIPAIVDAYGDKALIGAGTVLKPEQVDALARMGCQLIVTPNIHSEVIRRAVGYGMTVCPGCATATEAFTALEAGAQALKIFPSSAFGPQYIKALKAVLPSDIAVFATGGVTPENLAQWIDAGCAGAGLGSDLYRAGQSVERTAQQAAAFVKAYREAVQ	–	–	–	–	–	–	–	–	–	–	300 µM	0.2 s⁻¹	90 µM	0.01 s⁻¹	–	–	–	–
2-dehydro-3-deoxy-6-phosphogalactonate aldolase (Escherichia coli (strain K12)), Q6BF16 V154A (protein) MQWQTKLPLIAILRGITPDEALAHVGAVIDAGFDAVEIPLNSPQWEQSIPAIVDAYGDKALIGAGTVLKPEQVDALARMGCQLIVTPNIHSEVIRRAVGYGMTVCPGCATATEAFTALEAGAQALKIFPSSAFGPQYIKALKAVLPSDIAVFAAGGVTPENLAQWIDAGCAGAGLGSDLYRAGQSVERTAQQAAAFVKAYREAVQ	–	–	–	–	–	–	–	–	–	–	–	–	–	–	400 µM	0.5 s⁻¹	300 µM	0.007 s⁻¹
